Test results: ChEMBL document CHEMBL5325455, “Daphnanes diterpenes from the latex of Hura crepitans L. and their PKCζ-dependent anti-proliferative activity on colorectal cancer cells” (Bioorg Med Chem, 2023)
Active and inactive are the calls of the source. No cut-off for these calls is given here.

Tests used:
[1] = system: Caco-2; test: Cytostatic activity against human Caco-2 cells assessed as inhibition of cell growth at 0.5 ug/ml incubated for 48 hrs by MTS assay relative to control; type: functional
Method in brief: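 Caco-2 cells were seeded at 40 000/well 48 h before dosing. Compound was diluted from a 10 mg/mL DMSO stock into medium (0.125, 0.5 or 1 µg/mL final; DMSO ≤0.01%) and added in triplicate for 48 h. Viability was read by MTS absorbance at 490 nm and expressed relative to the DMSO control.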

[2] = system: Caco-2; test: (§1) Induction of morphological changes in human Caco-2 cells at 1 ug/ml preincubated for 30 mins with CRT0066854 hydrochloride followed by compound addition and measured after 48 hrs by Hoechst 3342 and phalloidin staining based confocal microscopic analysis; type: functional, cell-based; settings: dose 1.0 µg/ml
Method in brief: (§2)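 CRT0066854 hydrochloride (2.5 µM) was added to Caco-2 cells 30 min before compound at 1 µg/mL. After 48 h, nuclei and actin cytoskeleton were labelled and confocal views taken with a 20X objective; duplicates from one experiment.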

[3] = system: Caco-2; test: as §1, with “cells assessed as reorganization of epithelial tissue architecture by measuring effect on actin density” for “cells”; type: functional, cell-based; settings: dose 1.0 µg/ml; method in brief: as §2
[4] = target: T1, Protein kinase C zeta type (Homo sapiens) (UniProt Q05513); test: Activation of PKCzeta in human Caco-2 cells assessed as increase in colocalization of PKCzeta and actin in dense cell aggregates at 1 ug/ml measured after 48 hrs by immunostaining analysis; type: cell-based; settings: filed as activator, dose 1.0 µg/ml
T1 sequence (whole entry): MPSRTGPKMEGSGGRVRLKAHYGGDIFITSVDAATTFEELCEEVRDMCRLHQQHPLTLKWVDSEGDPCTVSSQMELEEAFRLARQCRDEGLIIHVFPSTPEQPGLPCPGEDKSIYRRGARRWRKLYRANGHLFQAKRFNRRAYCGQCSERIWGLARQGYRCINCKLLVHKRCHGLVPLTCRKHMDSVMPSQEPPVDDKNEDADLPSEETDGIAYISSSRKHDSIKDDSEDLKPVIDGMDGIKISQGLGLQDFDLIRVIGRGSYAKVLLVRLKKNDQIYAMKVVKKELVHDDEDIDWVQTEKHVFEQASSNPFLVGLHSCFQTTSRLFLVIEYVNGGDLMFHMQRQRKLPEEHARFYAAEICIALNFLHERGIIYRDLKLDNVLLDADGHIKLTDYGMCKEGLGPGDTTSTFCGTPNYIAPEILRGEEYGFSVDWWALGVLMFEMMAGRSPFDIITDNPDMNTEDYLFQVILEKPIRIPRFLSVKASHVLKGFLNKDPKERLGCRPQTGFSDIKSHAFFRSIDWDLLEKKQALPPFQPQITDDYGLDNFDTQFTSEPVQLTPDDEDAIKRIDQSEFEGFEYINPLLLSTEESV
Method in brief: (§3)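 Caco-2 cells were seeded at 40 000/well and treated for 48 h as in the viability assay. They were fixed in 3.7% PFA for 20 min and permeabilised in HBSS/0.5% Triton X100/1% BSA. Anti-PKCζ (1/50) or anti-PKCα (1/200) was applied overnight at 4°C, then Alexa 488 secondary for 45 min. Phalloidin and Hoechst counterstained the cells before confocal imaging; PKCα signal was quantified by immunofluorescence.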

[5] = target: Glycogen synthase kinase-3 beta (Homo sapiens) (UniProt P49841); test: Inhibition of GSK3beta in human Caco-2 cells assessed as increase in phosphorylation at serine 9 residue at 1 ug/ml preincubated for 30 mins with CRT0066854 hydrochloride followed by compound addition and measured after 48 hrs by Western blot analysis; type: cell-based; settings: dose 1.0 µg/ml
Sequence of Glycogen synthase kinase-3 beta (Homo sapiens) (P49841 whole entry, looked up): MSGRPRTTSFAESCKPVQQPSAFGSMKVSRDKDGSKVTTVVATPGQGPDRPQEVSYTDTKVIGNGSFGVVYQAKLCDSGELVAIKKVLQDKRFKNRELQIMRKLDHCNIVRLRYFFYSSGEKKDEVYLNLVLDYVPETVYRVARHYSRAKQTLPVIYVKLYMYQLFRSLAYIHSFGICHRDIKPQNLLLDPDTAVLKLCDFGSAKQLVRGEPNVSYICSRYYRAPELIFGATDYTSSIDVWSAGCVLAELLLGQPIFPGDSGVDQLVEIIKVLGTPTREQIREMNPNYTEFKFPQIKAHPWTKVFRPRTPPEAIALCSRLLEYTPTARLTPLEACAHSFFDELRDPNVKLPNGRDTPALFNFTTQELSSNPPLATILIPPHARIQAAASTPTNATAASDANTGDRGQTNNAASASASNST
Method in brief: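 Caco-2 cells were pretreated with 2.5 µM CRT0066854 hydrochloride for 30 min, then treated at 1 µg/mL for 48 h. Lysates (30 µg protein) were immunoblotted for pSer9-GSK3β and total GSK3β, with actin loading control and ECL detection; n=2.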

[6] = system: Caco-2; test: Cytostatic activity against human Caco-2 cells assessed as reduction in cell growth at 1 ug/ml preincubated for 15 mins with PD0325901 followed by compound addition and measured after 48 hrs by MTS assay; type: functional, cell-based; settings: dose 1.0 µg/ml
Method in brief: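 Caco-2 cells were pretreated with 0.5 µM PD0325901 for 15 min, then given compound at 1 µg/mL for 48 h. Viability was measured by MTS at 490 nm; n=3, t-test versus DMSO.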

[7] = system: Zika virus; test: Antiviral activity against ZIKV expressing GFP reporter gene measured 24 hrs post infection; type: functional, organism-based
Method in brief: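 Cells in 96-well plates were exposed to serial concentrations starting at 50 µg/mL and infected with GFP-reporter Zika virus at MOI 1. At 24 h post-infection, cells were fixed in 3.7% PFA and GFP-positive cells were counted by flow cytometry.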

[8] = system: SARS-CoV-2; test: Antiviral activity against SARS-CoV-2 assessed as reduction in progeny production measured 24 hrs post infection by PFU assay; type: functional, organism-based; settings: Severe acute respiratory syndrome coronavirus 2, 24 h
[9] = system: Colorectal epithelial cell; test: Cytostatic activity against human Colorectal epithelial cells isolated from patient with fistulized sigmoiditis cultured as organoids at 1 ug/ml incubated for 48 hrs by CellTiter-Glo luminescence assay; type: functional, cell-based; settings: dose 1.0 µg/ml
Method in brief: (§4)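 Primary colonic epithelial cells (3 control and 2 CRC patients) were expanded as organoids or spheroids in Matrigel with EGF/noggin/Wnt3a/R-spondin medium. Single cells were seeded at 2500/well and allowed 48 h to form colonoids, then exposed for 48 h at 0.01, 0.1 or 1 µg/mL, with 5FdU at 1 µg/mL as positive control. Viability was read by CellTiter-Glo luminescence versus DMSO or medium control.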

[10] = system: Colorectal epithelial cell; test: Cytostatic activity against human Colorectal epithelial cells isolated from patient with well-differentiated colonic adenocarcinoma and undergone nine courses of chemotherapy cultured as organoids at 1 ug/ml incubated for 48 hrs by CellTiter-Glo luminescence assay; type: functional, cell-based; settings: dose 1.0 µg/ml; method in brief: as §4
[11] = target: Protein kinase C delta type (Homo sapiens) (UniProt Q05655); test: Inhibition of PKCdelta in human Caco-2 cells assessed as reduction in protein phosphorylation at Ser664 residue at 1 ug/ml preincubated for 15 mins with PKCalpha inhibitor, Go6976 followed by compound addition and measured after 48 hrs by Western blot analysis; type: cell-based; settings: dose 1.0 µg/ml
Sequence of Protein kinase C delta type (Homo sapiens) (Q05655 whole entry, looked up): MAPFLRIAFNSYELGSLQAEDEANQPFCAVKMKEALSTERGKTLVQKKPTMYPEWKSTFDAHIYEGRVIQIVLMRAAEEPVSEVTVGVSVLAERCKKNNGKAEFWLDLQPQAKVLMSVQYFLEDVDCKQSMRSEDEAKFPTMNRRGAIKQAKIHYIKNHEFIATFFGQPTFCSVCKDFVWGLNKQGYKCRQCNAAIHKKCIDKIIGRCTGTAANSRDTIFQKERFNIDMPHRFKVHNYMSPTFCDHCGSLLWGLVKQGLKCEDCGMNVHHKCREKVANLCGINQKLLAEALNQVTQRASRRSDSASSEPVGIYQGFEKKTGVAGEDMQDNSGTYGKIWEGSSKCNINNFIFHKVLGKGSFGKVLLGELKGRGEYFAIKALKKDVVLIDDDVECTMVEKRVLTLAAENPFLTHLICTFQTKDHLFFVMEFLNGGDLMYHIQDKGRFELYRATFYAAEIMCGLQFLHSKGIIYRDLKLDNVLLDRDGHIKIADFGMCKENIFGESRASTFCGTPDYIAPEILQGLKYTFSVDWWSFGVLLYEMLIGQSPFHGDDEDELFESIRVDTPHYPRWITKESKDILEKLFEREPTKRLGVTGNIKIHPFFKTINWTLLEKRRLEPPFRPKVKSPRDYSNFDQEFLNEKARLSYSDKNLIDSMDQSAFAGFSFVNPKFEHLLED
Method in brief: (§5)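 Caco-2 cells were given 0.2 µM Gö6976 for 15 min, then compound at 1 µg/mL for 48 h. Lysates (30 µg protein) were blotted for pSer664-PKCδ and total PKCδ with actin loading control, and the pSer664/total PKCδ ratio was quantified. Data are from one experiment.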

[12] = target: Protein kinase C delta type (Homo sapiens) (UniProt Q05655); test: Inhibition of PKCdelta in human Caco-2 cells assessed as ratio of phosphorylated PKCdelta at Ser664 residue to total PKCdelta level at 1 ug/ml incubated for 48 hrs by Western blot analysis (reference value: 0.77); type: cell-based; settings: dose 1.0 µg/ml
[13] = target: Protein kinase C delta type (Homo sapiens) (UniProt Q05655); test: Inhibition of PKCdelta in human Caco-2 cells assessed as ratio of phosphorylated PKCdelta at Ser664 residue to total PKCdelta level at 1 ug/ml preincubated for 15 mins with PKCalpha inhibitor, Go6976 followed by compound addition and measured after 48 hrs by Western blot analysis (reference value: 0.94); type: cell-based; settings: dose 1.0 µg/ml; method in brief: as §5
[14] = system: Caco-2; test: Induction of morphological changes in human Caco-2 cells assessed as effect on cellular aggregation at 1 ug/ml preincubated for 30 mins with CRT0066854 hydrochloride followed by compound addition and measured after 48 hrs by Hoechst 3342 and phalloidin staining based confocal microscopic analysis; type: functional, cell-based; settings: dose 1.0 µg/ml; method in brief: as §2
[15] = target: T1, Protein kinase C zeta type (Homo sapiens); test: Activation of PKCzeta in human Caco-2 cells assessed as increase in colocalization of PKCzeta and actin in peripheral to cell aggregates at 1 ug/ml measured after 48 hrs by immunostaining analysis; type: cell-based; settings: filed as activator, dose 1.0 µg/ml; method in brief: as §3

C=C(C)[C@]12C[C@@H](C)[C@@]34O[C@](/C=C/C=C/CCCCCCCCC)(O[C@@H]1[C@@H]3[C@@H]1O[C@]1(CO)[C@@H](O)[C@]1(O)C(=O)C(C)=C[C@H]14)O2
inhibition at 0.5 µg/mL [1]: 20% | Activity [2]: inactive | Activity [3]: inactive | Activity [4]: Active | inhibition [5]: inactive | Activity [6]: inactive | IC50 [7]: > 50 µM | IC50 [8]: 64.2 µM | Activity [9]: Active | Activity [10]: Active | inhibition [11]: Active | Ratio [12]: 0.73 | Ratio [13]: 0.68

C=C(C)[C@]12C[C@@H](C)[C@@]34O[C@](/C=C/[C@@H]5O[C@H]5CCCCCCCCC)(O[C@@H]1[C@@H]3[C@@H]1O[C@]1(CO)[C@@H](O)[C@]1(O)C(=O)C(C)=C[C@H]14)O2
Activity [2]: inactive | Activity [14]: inactive | Activity [15]: Active | inhibition [5]: inactive | Activity [9]: Active | Activity [10]: Active
